Source: PubChem (several laboratories)
H9c2 TAG inh: inhibitors of triacylglycerol accumulation, primary screen, cell-based, uHTS, fluorescence, H9c2; H9c2 cells, Nile Red lipid (TAG) fluorescence; cells loaded with 200 µM oleic acid; inhibition, % at 12.5 µM; actives 0.66% (n = 230,000); AID 651582, 2012;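 active = pattern-corrected inhibition of lipid staining of at least 50% with the nuclear-stain viability signal not falling by more than 50%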
STAT3 inh: IL-6 driven STAT3 reporter inhibitors, primary screen, U3A cells, luciferase, luminescence, MLSCN library | IL-6 STAT3-luciferase reporter; host cell line lacks STAT1 | inhibition, % at 5.5 µM | actives 0.89% (n = 190,000);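 active = inhibition above the mean inhibition across all screened compounds plus 3 SD, cut at about 44% in these data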
Lipid droplet: inhibitors of hepatocyte lipid droplet formation, primary screen, imaging, high-throughput imaging, BODIPY stain; inhibition, % at 6.5 µM; AML12 mouse hepatocytes, oleate lipid droplets; actives 0.4% (n = 240,000);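 active = lipid droplet intensity inhibited by at least 50%, with more than 500 cells counted; inconclusive = wells with under 300 cells, treated as cytotoxic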
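Material: mouse AML12 hepatocyte cell line, fixed after treatment; Timing: compound with oleate, overnight; Technique: high-content imaging of BODIPY-stained droplets and DAPI nuclei; Probe or stimulus: oleate, 100 µM final; Dosing: compound at 6.5 µM only.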
STAT1 blocker: STAT1 signaling inhibitors, primary screen, cell-based, HTS, luciferase reporter; actives 0.35% (n = 200,000); inhibition, % at 5.5 µM; NIH 3T3 STAT1-luciferase reporter, IFN-gamma, luminescence; AID 920, 2007;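 active = inhibition above a set limit, the mean inhibition across all tested compounds plus 3 SD, cut at about 34% in these data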
Platelet DG rel: inhibitors of platelet dense granule secretion, primary screen, cell-based, MLPCN, human platelets; human platelet-rich plasma, SFLLRN dense granule ATP release, luminescence; inhibition, %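 (compounds screened at 7.5 µM in platelet-rich plasma)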; actives 0.22% (n = 300,000); AID 1663, 2009;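 active = mean replicate score, as percent of positive control, at or above 50; inconclusive = mean below 50 but at least one replicate at or above 50; inactive = mean and every replicate below 50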
PPC-1+TRAIL kill: compounds killing PPC-1 cancer cells with TRAIL present, primary screen, TRAIL potentiator project, ATPLite luminescence, uHTS. PPC-1 cells + TRAIL, ATPLite viability luminescence. cell killing (% activity), % at 4 µM or 5 µM. actives 0.41% (n = 220,000). AID 1443, 2008;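 active = cell killing above 50% in the first pass at 4 µM, then a duplicate retest at 5 µM averaging 50% or more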
Each line names hits and unclear results; the compound was inactive in the other large screens. The list is not random: actives were taken first. Their share in the collection is about 1.5%.

N#C/C(=C\c1ccc(OCc2ccc(C(=O)O)cc2)cc1)C(=O)N1CCOCC1	STAT3 inh 89.1, STAT1 blocker 69.2
OCC1OC(n2cnc3c(NC4CCCC4)ncnc32)C(O)C1O (stereo unspecified)	Platelet DG rel 82 (no result: STAT3 inh, Lipid droplet, STAT1 blocker, PPC-1+TRAIL kill)
CC(C)Cn1c(CCC(N)=O)nnc1SC(C)C(=O)Nc1ccc2c(c1)OCO2 (stereo unspecified)	none (no result: STAT3 inh, Lipid droplet, STAT1 blocker, Platelet DG rel, PPC-1+TRAIL kill)
COc1ccc(/C=N/N(C)c2cc(=O)n(C)c(=O)[nH]2)cc1OC	Platelet DG rel 74.4 (no result: H9c2 TAG inh)
Cc1nc(-c2ccccc2)cc(N2CCCC2)n1	none (no result: H9c2 TAG inh)
CCOC(=O)c1cc2sccc2n1CC(=O)Nc1ccc(OC)cc1	none (no result: Lipid droplet)
COc1ccc(C2c3c(-c4ccccc4O)n[nH]c3C(=O)N2Cc2ccco2)cc1OC (stereo unspecified)	none (no result: STAT3 inh, STAT1 blocker)
COc1ccccc1-c1csc(C(C)(NC(C)=O)c2ccccc2)n1 (stereo unspecified)	none (no result: STAT3 inh, Lipid droplet, STAT1 blocker, Platelet DG rel, PPC-1+TRAIL kill)
CC1=NN(c2ccccc2)C(=O)/C1=C\C=C\c1ccccc1	none (no result: STAT3 inh, STAT1 blocker)
Cc1cc(C)nc(NC(N)=NCCc2c[nH]c3ccccc23)n1	STAT3 inh 46, STAT1 blocker 37
CNC[C@@H](CC1CCCCC1)NC[C@H](CC(C)C)NCCc1cccc(C(F)(F)F)c1	H9c2 TAG inh 134 (no result: STAT3 inh, STAT1 blocker, PPC-1+TRAIL kill)
O=C(Nc1nc(-c2ccc(S(=O)(=O)N3CCCCCC3)cc2)cs1)c1cccs1	H9c2 TAG inh 50.9
O=C(CCCc1ccccc1)Nc1cccc(C(=O)O)c1	STAT3 inh 73, STAT1 blocker 71
Cc1ccc(Nc2nc(-c3cccs3)cs2)nc1	STAT3 inh 80.0, STAT1 blocker 64.4
NS(=O)(=O)c1cccc(NC(=O)CSc2nnnn2-c2ccccc2)c1	none (no result: STAT3 inh, STAT1 blocker)
Cc1noc(C)c1S(=O)(=O)NC(=O)C1(C)CCN1C(=O)CC(c1ccccc1)c1ccccc1 (stereo unspecified)	none (no result: STAT3 inh, Lipid droplet, STAT1 blocker, Platelet DG rel, PPC-1+TRAIL kill)
COC(=O)CS(=O)(=O)c1ccc2c(c1)CC(=O)N2	Platelet DG rel 64
COc1cc(/C=N/O)ccc1OCc1ccc(C(=O)O)cc1	STAT3 inh 111, STAT1 blocker 93
CCc1cc2c(=O)[nH]c(-c3ccccn3)nc2s1	PPC-1+TRAIL kill 60 (no result: H9c2 TAG inh)
Cc1ccc(C(=O)C2=C(O)C(=O)N(Cc3ccccc3)C2c2cccnc2)o1 (stereo unspecified)	STAT1 blocker 37 (no result: H9c2 TAG inh)
COc1ccc(-c2csc(NC(=O)c3ccccc3F)n2)cc1	none (no result: STAT3 inh, STAT1 blocker, PPC-1+TRAIL kill)
CCN(CCn1cccn1)Cc1cn[nH]c1-c1cccc2ccccc12	Platelet DG rel 59.5 (no result: STAT3 inh, STAT1 blocker)
CN(C)Cc1ccccc1CNC(=O)c1ccc(Cl)c(S(=O)(=O)NC2CC2)c1	none (no result: STAT3 inh, Lipid droplet, STAT1 blocker, Platelet DG rel, PPC-1+TRAIL kill)
C[C@@]12C(=O)Nc3cc(Cl)ccc3C(=O)N1[C@H]1c3cc(Br)ccc3OC[C@@H]1[C@@H]2c1ccccc1	H9c2 TAG inh 53 (no result: STAT3 inh, Lipid droplet, STAT1 blocker, Platelet DG rel, PPC-1+TRAIL kill)
CC(C)N=C(NS(=O)(=O)c1ccccc1)C(Cl)(Cl)Cl	H9c2 TAG inh 52, Lipid droplet inconclusive
OC[C@H]1O[C@@H](n2cnc3c(NC4CCCC4)ncnc32)[C@H](O)[C@@H]1O	Platelet DG rel 57
O=C(/C=C/Nc1ccc(Br)cc1F)c1ccccc1	STAT3 inh 90, STAT1 blocker 47, Platelet DG rel 50, PPC-1+TRAIL kill 80 (no result: H9c2 TAG inh)
O=C(c1c(F)cccc1Cl)N(Cc1ccco1)C1CCS(=O)(=O)C1 (stereo unspecified)	none (no result: STAT3 inh, Lipid droplet, STAT1 blocker, Platelet DG rel, PPC-1+TRAIL kill)
O=C(C=Cc1cccc(O)c1)c1ccccc1O	none (no result: STAT3 inh, Lipid droplet, STAT1 blocker, Platelet DG rel, PPC-1+TRAIL kill)
Cc1nc(SC2CC(=O)N(c3ccccc3)C2=O)n[nH]1 (stereo unspecified)	none
COC(=O)c1cccc(NC(=O)CCN2C(=O)NC(C)(C)C2=O)c1	none (no result: STAT3 inh, Lipid droplet, STAT1 blocker, Platelet DG rel, PPC-1+TRAIL kill)
COc1cc(/C=N/N=C(N)N)ccc1OCc1ccc(Cl)cc1	none (no result: H9c2 TAG inh)
COc1cc(/C=N/NS(=O)(=O)c2ccc3ccccc3c2)ccc1OCc1ccc(C(=O)O)cc1	none (no result: STAT3 inh, STAT1 blocker)
CC1CC(=O)NN=C1c1ccc(N)c([N+](=O)[O-])c1 (stereo unspecified)	Platelet DG rel 61
CC12CC(NC(=O)N1CCc1ccccc1)c1ccccc1O2 (stereo unspecified)	none (no result: H9c2 TAG inh, Lipid droplet)
CC1=NN(c2ccccc2)C(=O)/C1=C/C=C/c1ccc(N(C)C)cc1	H9c2 TAG inh 66
